# Screening data as filed in PubChem.
# Lung fibro prol – blocks proliferation of human lung fibroblasts; viability, % at 10 µM; hit rate 1.1% among 85,000; LL 47 human lung fibroblast viability, ATP luminescence; stronger effect = lower value; AID 719;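 active = viability at or below 50% in the single dose screen; inactive = viability above 50%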;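 also: compound exposure lasted 72 h before the ATP readout; 100% = median luminescence of untreated cell-only wells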
#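 Test system: LL 47 human lung fibroblasts / Quantity: 1,150 cells in each well / Medium: IMEM growth medium with 15% fetal bovine serum / Incubation: 72 h compound exposure at 37 °C after overnight plating / Detection: CellTiter-Glo luminescence measuring cellular ATP / Read-out: % viability versus median cells-only luminescence / Benchmarks: cell-only wells, no compound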
# HUVEC inhibit – blocks proliferation of human endothelial cells. HUVEC proliferation, CellTiter-Glo luminescence, 72 h; stronger effect = lower value. viability, % at 10 µM (by protocol). hit rate 1.1% among 86,000;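 active = viability at or below 30%; inactive = viability above 30%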;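 also: 100% = median luminescence of DMSO-only cell control wells on each plate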
# Jurkat tox 60K – reduces viability or proliferation of Jurkat cells; hit rate 1.2% among 56,000; AID 463; inhibition, % at 4 µM; Jurkat E6.1 viability, ATP luminescence, 48 h;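 active = inhibition above the mean inhibition of all tested compounds plus 3 SD, cut at about 28% in these data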
# E coli WT exp – E. coli BW25113 growth inhibition, expanded screen | OD600 absorbance | growth inhibition, % at 100 µM | hit rate 0.15% among 98,000;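 active = growth inhibition above about 50% at one test dose, limit read from the data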;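 also: growth measured after 20 h incubation at 37 °C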
# H69AR inhibit – growth inhibitors of human H69AR lung tumor cells; AID 598; hit rate 6% among 85,000; viability, % at 10 µM; H69AR lung tumor viability, ATP luminescence, 72 h; stronger effect = lower value;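 active = viability at or below 40%; inactive = viability above 40%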;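 also: multidrug resistant small cell line overexpressing MRP-1 efflux transporter; 100% = mean luminescence of untreated control wells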
# Ecoli tolC – E. coli tolC mutant growth inhibition | hit rate 2.2% among 65,000 | growth inhibition, % at 10 µM (by protocol) | E. coli BW25113 tolC mutant growth, OD615;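 active = growth inhibition at or above a cutoff equal to the mean over every tested compound plus 3 SD, cut at about 60% in these data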;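 also: growth measured after 20 h incubation at 37 °C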
#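 System: E. coli ΔtolC::kan strain BW25113; Buffer or medium: LB broth supplemented with 50 µg/mL kanamycin; Compound: 10 µM final, single dose; Incubation: bacterial growth with compound for 20 h at 37 °C; Signal: A615 absorbance measurement; Evaluation: growth inhibition in percent.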
# Active calls of the source: *; · = no result given. This is a sample that favours compounds with a hit; in the whole collection about 6.4% have one here.
SMILES,Lung fibro prol,HUVEC inhibit,Jurkat tox 60K,E coli WT exp,H69AR inhibit,Ecoli tolC
COc1ccc(NC2=Nc3ccccc3N3C2=Nc2c(c(C)nn2-c2ccc(C)cc2)C3c2cccnc2)cc1 (configuration not stated),112.3,108.7,·,-7.0,103.3,·
O=C(NNC(=O)C1CC1c1ccccc1)Nc1cccc(Cl)c1 (configuration not stated),·,·,·,4.0,·,·
N#Cc1nc(Cc2ccccc2)oc1NCc1cccnc1,·,·,-8.2,·,·,6.3
c1ccc(-c2nnc3sc(-c4csc5c4CCCC5)nn23)cc1,99.5,76.1,4.9,2.0,30.7*,21.8
COc1ccc(C(=O)N2CCCCC2)cc1S(=O)(=O)Nc1ccccc1,100.3,93.2,-2.0,6.0,92.4,-5.5
Cc1ccc2nc(-c3ccccn3)cc(C(=O)N3CCN(c4ncccn4)CC3)c2c1,106.5,80.5,-2.1,0.0,56.8,-3.8
COCCNc1cc(C)nc2c3c(C)cc(C)nc3nn12,108.4,105.7,-6.6,3.0,64.4,-4.8
CCN1C(=O)/C(=C/c2ccc(C)s2)NC1=S,101.9,96.7,·,-4.0,4.1*,·
N=c1c(C(=O)NC2CCCCC2)cc2c(=O)n3ccccc3nc2n1CCN1CCOCC1,106.7,106.0,-2.5,·,83.7,-15.3
O=C(c1c(F)c(F)c(F)c(F)c1F)N1CCN(c2cccc(C(F)(F)F)c2)CC1,67.1,35.9,-12.7,-14.0,28.9*,49.4
Cn1nnnc1SCCNC/C=C/c1ccccc1,114.2,95.2,4.2,12.0,91.8,3.1
CCN1C=CC2=C(C#N)C(N)C(C#N)(C#N)C(c3ccccc3C(F)(F)F)C2C1 (configuration not stated),94.1,92.5,·,·,53.8,·
CN(C)CCCNc1cn[nH]c(=O)c1Cl,105.2,96.6,·,0.0,106.9,·
CCOC(=O)c1ccc(NC(=O)CSc2nc3cccnc3n2C)cc1,89.2,93.3,·,·,95.0,·
Cc1ccc2oc(=O)c3cc(C(=O)N4CCN(c5ncccn5)CC4)sc3c2c1,88.0,92.0,1.3,·,60.4,-7.3
Nc1nonc1C(=O)NCCNS(=O)(=O)c1ccc(Br)cc1,·,·,·,1.0,·,·
Cc1nn(Cc2ccc(Cl)cc2Cl)c(C)c1NC(=O)CCl,23.2*,75.0,·,·,1.6*,·
Cc1nn(Cc2ccccc2)c(C)c1C(=O)OCC(=O)c1cc(C)n(C2CC2)c1C,95.9,96.0,0.3,-6.0,79.8,65.3*
O=C(Nc1ccc2c(c1)CCC2)C1COc2ccccc2O1 (configuration not stated),98.1,91.8,-2.6,3.0,114.3,100.0*
CCCCC(CC)CNC(=O)c1ccc2c(c1)OCO2 (configuration not stated),92.0,86.6,-5.5,8.0,102.3,17.7
CN1CCCN(C(=O)c2cc(=O)[nH]c3ccccc23)c2nc3ccccc3nc21,94.2,86.0,6.3,-8.0,73.9,0.0
O=C1C2C3CCC(C3NCc3ccccc3)C2C(=O)N1Cc1ccccc1 (configuration not stated),·,·,·,0.0,·,·
CC1(C)CC(=O)C(C(C#Cc2ccccc2)C2=C(O)CC(C)(C)CC2=O)=C(O)C1,82.7,81.8,·,7.0,29.4*,·
CCOC(=O)N1CCN(c2ncnc3c2oc2nc(C(C)C)c4c(c23)CCC4)CC1,98.4,23.6*,9.7,-5.0,47.6,36.2
COc1cccc(-n2nnnc2S(C)(=O)=O)c1,46.6*,45.0,·,33.0,1.1*,·
SMILES,Lung fibro prol,HUVEC inhibit,Jurkat tox 60K,E coli WT exp,H69AR inhibit,Ecoli tolC
Cc1nc(NC(=O)c2ccccc2)sc1-c1csc(NCc2ccccc2)n1,92.3,77.4,·,-31.0,54.5,·
Cc1cnnn1-c1ccc(C(=O)CCl)cc1,53.7,65.3,·,98.0*,0.0*,·
Cc1cc(=O)oc2cc(NC(=O)C3COc4ccccc4O3)ccc12 (configuration not stated),74.3,90.8,3.7,0.0,39.4*,2.7
COc1cccc(C(=O)Nc2nnc(-c3cccs3)s2)c1,·,·,·,-26.0,·,·
O=C(Nc1nc(-c2ccccc2)cs1)C1CCCN(S(=O)(=O)c2cccc([N+](=O)[O-])c2)C1 (configuration not stated),·,·,·,0.0,·,·
Cc1cc(NC(=O)c2ccc3c(c2)C(=O)N(C2CCCCC2)C3=O)no1,78.7,92.1,·,-1.0,26.9*,11.0
Cc1ccc2nc(NC(=O)Cn3cc4c(n3)CCCCC4)sc2c1,·,·,5.3,-2.0,·,17.8
CC(=O)c1ccc(NC(=O)Nc2ccccc2)cc1,107.1,102.2,·,15.0,98.4,·
CC(=O)Nc1ccc(NC2=Nc3ccccc3N3C2=Nc2c(c(C)nn2-c2ccccc2)C3c2ccccc2)cc1 (configuration not stated),33.5*,76.0,·,-14.0,67.3,·
O=C(Nc1ccccc1)c1ccc(NC2CCCCC2)c(S(=O)(=O)N2CCOCC2)c1,101.1,90.5,·,-5.0,74.5,·
CC(C)CCNC(=O)Cn1cc2c(n1)CCCCC2,92.5,100.1,6.3,3.0,105.8,-2.2
COc1ccccc1NC(=O)CN1CCN(CC(=O)Nc2ccc(Cl)c(C(F)(F)F)c2)CC1,83.3,66.5,-7.6,-2.0,26.7*,26.3
Cc1oc(-c2ccc(Cl)cc2)nc1CN1CCC(C(=O)N2CCN(c3ccccn3)CC2)CC1,93.2,55.6,1.2,·,65.8,7.4
COc1ccc2c(c1)CCc1c(C(=O)N3CCCc4ccccc43)noc1-2,100.6,98.9,1.6,-13.0,91.6,70.8*
Cc1ccc(NC(=O)c2ccc(NS(=O)(=O)c3c(C)noc3C)cc2)cc1C,93.5,73.2,-2.5,7.0,97.7,76.5*
CCOC(=O)N1CCC(Nc2ncnc3c2cnn3-c2ccccc2)CC1,98.8,92.9,0.2,-3.0,28.1*,40.5
COC(=O)c1ccc(N2CCN(C)CC2)c(NC(=O)c2cc3ccccc3o2)c1,83.1,89.0,0.3,-4.0,75.0,-5.5
CS(=O)(=O)N(CCc1ccccc1)CC(=O)NCc1cccnc1,99.4,98.3,0.7,-13.0,101.3,5.0
Cc1cc(O)c(C(C)C)cc1NC(=O)c1cccc(Cl)c1,·,·,·,14.0,·,·
COc1ccc(Cl)cc1NC(=O)Nc1ccc(Br)cn1,90.8,97.6,·,-4.0,37.7*,·
Cc1cc(NC(=O)c2ccc3c(c2)C(=O)N(CCC(C)C)C3=O)no1,99.5,93.2,-0.3,-2.0,39.9*,-6.5
Cc1cc(O)c(/C=N/Nc2ccc(Cl)cc2)c(=O)o1,·,·,·,95.0*,·,·
Cc1cc2ccccc2c(=O)n1CC(=O)NCC(=O)N(C)C1CCCCC1,104.0,90.5,·,0.0,103.4,·
Cc1ccc2nc(/C(C#N)=C\c3ccc(N4CCOCC4)o3)[nH]c2c1,83.9,76.2,·,·,5.5*,·
O=C(NC1CC1)C1=COCCO1,·,·,·,3.0,·,·
COc1ccc(CC(=O)Nc2cccc(-c3nnc(-c4ccccc4)o3)c2)cc1OC,54.3,46.4,33.3*,-1.0,50.6,9.6
COCCN1C(=O)C(CC(=O)Nc2ccc(C(C)=O)cc2)SC1=Nc1ccccc1 (configuration not stated),·,·,-5.4,-5.0,·,12.2
